What was measured:
[1] = tested on: Rattus norvegicus; assay: Antiinflammatory activity in Wistar rat assessed as inhibition of carrageenan-induced hind paw edema at 20 mg/kg, po administered 30 mins before carrageenan challenge measured after 5 hrs by plethysmometer; type: functional
Outline: (§1)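 Wistar rats of either sex, 150–175 g, fasted 16 h, n = 6 per group. Compound given orally at 20 mg/kg as a suspension in 1% CMC in water (10 mL/kg); controls got vehicle only. After 30 min, 0.1 mL of 1% carrageenan in saline was injected subplantar into the left hind paw. Paw volume was measured by plethysmometer at 0, 3 and 5 h. Inhibition = (1 − Vt/Vc) × 100, reported as mean ± SEM.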

[2] = tested on: Rattus norvegicus; assay: Antiinflammatory activity in Wistar rat assessed as inhibition of carrageenan-induced hind paw edema at 20 mg/kg, po administered 30 mins before carrageenan challenge measured after 3 hrs by plethysmometer; type: functional; outline: as §1

Structure (SMILES)	inhibition in vivo at 20 mg/kg [1] [%]	inhibition in vivo at 20 mg/kg [2] [%]
Cc1cc(O)c(C2=NN(c3ccc(S(N)(=O)=O)cc3)C(c3ccc(Cl)cc3)C2)cc1Cl (centres undefined)	71.4	65.8
COc1cc(C)c(Cl)cc1C1=NN(c2ccc(S(N)(=O)=O)cc2)C(c2cccc(O)c2)C1 (centres undefined)	16.7	39.5

— ChEMBL document CHEMBL1914430, “Synthesis of some new 1,3,5-trisubstituted pyrazolines bearing benzene sulfonamide as anticancer and anti-inflammatory agents” (Bioorg Med Chem Lett, 2011)
